The test system of experiment [1] is Canis familiaris. The experiment is described as follows: Antisecretory activity in Beagle dog assessed as inhibition of gastrin tetrapeptide-stimulated gastric acid secretion at 20 mg/kg, po administered 1 hr prior to gastrin tetrapeptide challenge measured every 30 mins for 90 mins relative to placebo control. In kind it is functional. As to conditions: Canis lupus familiaris, Stomach. Summed up: (§1)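 Conscious female beagles (7–10 kg) with a chronic gastric fistula received compound through the gastric cannula, called oral. Gastric output was collected over three 30-min periods (90 min) after the stimulant. Titratable acid in an aliquot was titrated to pH 7 with 0.01 N NaOH using a glass-calomel electrode. The value is the maximal % drop in acid concentration against a placebo trial in the same dog, with SE where more than two animals.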

Experiment [2] deals with Canis familiaris. The experiment in a line: Antisecretory activity in Beagle dog assessed as inhibition of histamine-stimulated gastric acid secretion at 40 mg/kg, po administered 1 hr prior to histamine challenge measured every 30 mins for 90 mins relative to placebo control. To be noted: Canis lupus familiaris, Stomach. Details: dose 40 mg/kg. It is filed as functional, organism-based. Summed up: as §1

Experiment [3] addresses Histamine H2 receptor (Rattus norvegicus) (UniProt P25102). The experiment in a line: Antagonist activity at histamine H2 receptor in Charles River rat assessed as inhibition of histamine-mediated electrically stimulated uterine contraction at 20 ug/mL relative to histamine-treated placebo. Summed up: (§2)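 Uteri taken from female rats (150–200 g) primed with diethylstilbesterol (0.16 mg/rat) 16–20 h before sacrifice. Single horns were held in McEwen's solution at 34 °C under 95% O2–5% CO2. They were stimulated electrically every 50 s for 10 s with maximal current and 60 Hz trains of 1-ms pulses, and the block of the histamine response was scored. Footnote cutoff: under 30% reduction with test compound at 20 µg/mL.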

For another experiment, the target named is Histamine H2 receptor (Rattus norvegicus, UniProt P25102). The experiment in a line: Antagonist activity at histamine H2 receptor in Charles River rat assessed as inhibition of histamine-mediated electrically stimulated uterine contraction. Summed up: as §2
Histamine H2 receptor, sequence (P25102 whole entry): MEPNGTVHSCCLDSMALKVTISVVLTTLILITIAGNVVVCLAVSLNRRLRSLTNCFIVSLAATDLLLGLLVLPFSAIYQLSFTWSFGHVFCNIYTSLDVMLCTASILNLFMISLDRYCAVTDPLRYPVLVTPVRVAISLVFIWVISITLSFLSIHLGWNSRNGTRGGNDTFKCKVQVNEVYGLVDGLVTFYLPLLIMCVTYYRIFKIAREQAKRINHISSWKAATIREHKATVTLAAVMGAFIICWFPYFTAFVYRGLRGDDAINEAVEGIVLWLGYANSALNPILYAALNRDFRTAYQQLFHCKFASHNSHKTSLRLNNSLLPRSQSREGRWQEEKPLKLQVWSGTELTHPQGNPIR
In experiment [4] the target is Histamine H2 receptor (Cavia porcellus) (UniProt P47747). The experiment in a line: Antagonist activity at histamine H2 receptor in Hartley guinea pig atrium assessed as ratio of histamine concentration required in control to that required in presence of compound to increase atrium rate by 50 beats/min at 10 ug/mL. To be noted: Cardiac atrium. Summed up: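 Spontaneously beating Hartley guinea pig atria were dissected free of other myocardium and held in McEwen's solution on a transducer. Rate was counted from the tracing. Histamine was given at increasing concentrations (0.05–3.2 µg/mL) with placebo or with inhibitor at 10 µg/mL. The value is the ratio of histamine concentration needed to raise rate by 50 beats/min in the placebo trial to that needed with compound.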
Histamine H2 receptor (Cavia porcellus), sequence (P47747 whole entry): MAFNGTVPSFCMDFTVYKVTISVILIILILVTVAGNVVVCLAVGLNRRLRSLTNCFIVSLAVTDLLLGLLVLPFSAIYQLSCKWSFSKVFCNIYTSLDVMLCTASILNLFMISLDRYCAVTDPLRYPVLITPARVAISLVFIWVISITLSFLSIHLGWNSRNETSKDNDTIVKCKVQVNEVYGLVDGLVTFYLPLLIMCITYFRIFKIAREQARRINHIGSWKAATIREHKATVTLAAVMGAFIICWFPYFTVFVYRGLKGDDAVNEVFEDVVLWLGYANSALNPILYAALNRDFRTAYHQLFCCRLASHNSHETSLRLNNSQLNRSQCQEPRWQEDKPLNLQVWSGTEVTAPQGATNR

In experiment [5] the test system is Canis familiaris. The experiment is described as follows: Antisecretory activity in Beagle dog assessed as inhibition of histamine-stimulated gastric acid secretion at 20 mg/kg, po administered 1 hr prior to histamine challenge measured every 30 mins for 90 mins relative to placebo control. It is filed as functional. To be noted: Canis lupus familiaris, Stomach. Summed up:
as §1

In experiment [6] the test system is Canis familiaris. The experiment in a line: Antisecretory activity in Beagle dog assessed as inhibition of gastrin tetrapeptide-stimulated gastric acid secretion at 40 mg/kg, po administered 1 hr prior to gastrin tetrapeptide challenge measured every 30 mins for 90 mins relative to placebo control. It is filed as functional, organism-based. The arrangement: dose 40 mg/kg. To be noted: Canis lupus familiaris, Stomach. Summed up: as §1

SMILES strings stand for the structures. Calls of active or inactive are those of the source.

Histamine H2 receptor (Rattus norvegicus), sequence (P25102 whole entry): as the sequence (P25102 whole entry) above

Turning to `Cc1cc(C)c2ccc(=O)n(CCN(C3CCCCC3)C3CCCCC3)c2n1`, the inhibition in vivo (commonly the change of the read-out against control, counted positive when it falls) at 20 mg/kg in the experiment with Canis familiaris [1] is less than 25%. In the experiment on Canis familiaris [2], the inhibition – broadly, the share of the control response that was lost under treatment – was “inactive”. Further, the inhibition in experiment [3] is less than 30%.

Turning to `Cc1cc(C)c2ccc(=O)n(CCCN(C)C)c2n1`, the inhibition in vivo at 20 mg/kg in the experiment with Canis familiaris [1] was 31%. In addition, in the experiment with Canis familiaris [2], the inhibition result is “inactive”. The inhibition in experiment [3] is less than 30%.

In the case of `Cc1cc(C)c2ccc(=O)n(CC[N+](C)(C)C)c2n1`, the inhibition in vivo at 20 mg/kg in the experiment with Canis familiaris [1] was less than 25%. In the experiment with Canis familiaris [2], the inhibition result is “inactive”. In addition, in experiment [3], the inhibition is less than 30%.

As for `CC(C)c1ccc2ccc(=O)n(CCN(C)C)c2n1`, the inhibition in vivo at 20 mg/kg in the experiment on Canis familiaris [1] was less than 25%. Further, the 50% effective concentration (EC50) (in general, the midpoint of the concentration-response curve) on Histamine H2 receptor is 2.31 µM. Also, the inhibition entry in the experiment with Canis familiaris [2] is “inactive”.

As for `CCc1ccc2ccc(=O)n(CCN(C)C)c2n1`, in the experiment with Canis familiaris [1], the inhibition in vivo at 20 mg/kg was less than 25%. Also, at Histamine H2 receptor, the EC50 is 3.22 µM. Besides, in the experiment on Canis familiaris [2], the inhibition result is “inactive”.

In the case of `COc1cc(C)c2ccc(=O)n(CCN(C)C)c2n1`, the inhibition in vivo at 20 mg/kg with Canis familiaris [1] amounted to 27%. On Histamine H2 receptor, the concentration for a half-maximal effect (EC50) is 26.8 µM. Besides, in the experiment with Canis familiaris [2], the inhibition entry was “inactive”.

Regarding `CNC(=S)NCCSCc1[nH]cnc1C` [METIAMIDE], the inhibition in vivo at 20 mg/kg with Canis familiaris [1] amounted to 76%; in the experiment with Canis familiaris [5], 46%. Also, the Ratio in experiment [4] worked out at 0.003.

With `CN(C)CCn1c(=O)ccc2ccccc21`, in the experiment on Canis familiaris [1], the inhibition in vivo at 20 mg/kg is less than 25%. In addition, in the experiment with Canis familiaris [2], the inhibition entry was “inactive”. Further, the inhibition in experiment [3] was less than 30%.

Regarding `CNCCn1c(=O)ccc2c(C)cc(C)nc21`, in the experiment on Canis familiaris [1], the inhibition in vivo at 20 mg/kg was less than 25%. In addition, at Histamine H2 receptor, the half-maximal effective concentration (EC50) was 91.2 µM. Besides, the inhibition entry in the experiment on Canis familiaris [2] was “inactive”.

Take `C/N=C(\S)NCCSCc1[nH]cnc1C` [METIAMIDE]: the EC50 at Histamine H2 receptor was 1.15 µM.

`Cc1cc(C)c2ccc(=O)n(CC(C)(C)N(C)C)c2n1`: the inhibition in vivo at 20 mg/kg in the experiment with Canis familiaris [1] turned out to be 38%. The concentration giving a half-maximal response (EC50) on Histamine H2 receptor was 38 µM. Also, the inhibition result in the experiment with Canis familiaris [2] is “inactive”.

In the case of `CCc1cc(CC)c2ccc(=O)n(CCN(C)C)c2n1`, the inhibition in vivo at 20 mg/kg in the experiment on Canis familiaris [1] is less than 25%. Moreover, the concentration giving a half-maximal response (EC50) on Histamine H2 receptor is 19 µM. Besides, the inhibition result in the experiment on Canis familiaris [2] was “inactive”.

`Cc1ccnc2c1ccc(=O)n2CCN(C)C`: the inhibition in vivo at 20 mg/kg in the experiment on Canis familiaris [1] was determined as 58%. Further, the inhibition entry in the experiment on Canis familiaris [2] is “inactive”. Also, the inhibition in experiment [3] is less than 30%.

For the compound `Cc1cc(C)c2ccc(=O)n(CCN)c2n1`, the inhibition in vivo at 20 mg/kg in the experiment with Canis familiaris [1] is less than 25%. In addition, at Histamine H2 receptor, the EC50 was 156 µM. In the experiment on Canis familiaris [2], the inhibition entry is “inactive”.

Consider `Cc1cc(Cl)nc2c1ccc(=O)n2CCN(C)C`, for which the inhibition in vivo at 20 mg/kg with Canis familiaris [1] is less than 25%. Besides, the EC50 at Histamine H2 receptor is 34.7 µM. Further, the inhibition result with Canis familiaris [2] is “inactive”.

In the case of `Cc1cc(C)c2ccc(=O)n(CCN3C(C)(C)CCCC3(C)C)c2n1`, the inhibition in vivo at 20 mg/kg in the experiment on Canis familiaris [1] is less than 25%. Also, the inhibition result with Canis familiaris [2] was “inactive”. Further, the inhibition in experiment [3] is less than 30%.

For the compound `CN(C)CCn1c(=O)ccc2cccnc21`, in the experiment on Canis familiaris [1], the inhibition in vivo at 20 mg/kg was found to be 59%. Besides, the inhibition entry in the experiment on Canis familiaris [2] is “inactive”. Further, the Ratio in experiment [4] is 0.54. Besides, the inhibition in experiment [3] was less than 30%.

`Cc1cc(C)c2c(n1)N(CCN(C)C)C(=O)CC2`: the inhibition in vivo at 20 mg/kg in the experiment on Canis familiaris [1] was less than 25%. In addition, the concentration giving a half-maximal response (EC50) at Histamine H2 receptor was 19.4 µM. Moreover, the inhibition entry in the experiment with Canis familiaris [2] was “inactive”. Further, the Ratio in experiment [4] was 0.013.

Regarding `Cc1ccc2ccc(=O)n(CCN(C)C)c2n1`, in the experiment with Canis familiaris [1], the inhibition in vivo at 20 mg/kg was less than 25%. For the same compound, at Histamine H2 receptor, the half-maximal effective concentration (EC50) is 9.43 µM. Further, in the experiment with Canis familiaris [2], the inhibition entry was “inactive”.

In the case of `Cc1cc(C)c2ccc(=O)n(CCN3CCCCC3)c2n1`, in the experiment with Canis familiaris [1], the inhibition in vivo at 20 mg/kg came to 40%. At Histamine H2 receptor, the EC50 was 10.7 µM. The inhibition entry in the experiment with Canis familiaris [2] is “inactive”.

As to `CN(C)CCn1c(=O)ccc2c(C(F)(F)F)cc(C(F)(F)F)nc21`, the inhibition in vivo at 20 mg/kg with Canis familiaris [1] stood at 32%. Besides, the inhibition result with Canis familiaris [2] was “inactive”. Besides, the inhibition in experiment [3] is less than 30%.

As for `Cc1cc(C)c2ccc(=O)n(CCCCN(C)C)c2n1`, in the experiment with Canis familiaris [1], the inhibition in vivo at 20 mg/kg is less than 25%. The inhibition entry in the experiment on Canis familiaris [2] was “inactive”. For the same compound, the inhibition in experiment [3] was less than 30%.

In the case of `CCN(CC)CCn1c(=O)ccc2c(C)cc(C)nc21`, the inhibition in vivo at 20 mg/kg in the experiment on Canis familiaris [1] was less than 25%. At Histamine H2 receptor, the EC50 is 4.1 µM. For the same compound, in the experiment with Canis familiaris [2], the inhibition entry is “inactive”.

`Cc1nc2c(ccc(=O)n2CCN(C)C)c(C)c1C`: the inhibition in vivo at 20 mg/kg with Canis familiaris [1] came out at 61%. Besides, the half-maximal effective concentration (EC50) on Histamine H2 receptor is 48.2 µM. For the same compound, in the experiment on Canis familiaris [2], the inhibition entry is “inactive”.

In the case of `CCn1c(=O)ccc2c(C)cc(C)nc21`, the inhibition in vivo at 20 mg/kg in the experiment on Canis familiaris [1] is less than 25%. Also, in the experiment on Canis familiaris [2], the inhibition result was “inactive”. In addition, in experiment [3], the inhibition was less than 30%.

In the case of `Cc1cc(C)c2ccc(=O)n(CCN(C(C)C)C(C)C)c2n1`, the inhibition in vivo at 20 mg/kg in the experiment with Canis familiaris [1] turned out to be 57%. Further, the 50% effective concentration (EC50) on Histamine H2 receptor was 4.78 µM. The inhibition result in the experiment with Canis familiaris [2] was “inactive”. In addition, the Ratio in experiment [4] is 0.011.

Take `CC(C)Cc1ccc2ccc(=O)n(CCN(C)C)c2n1`: the inhibition in vivo at 20 mg/kg in the experiment with Canis familiaris [1] is less than 25%. On Histamine H2 receptor, the EC50 was 0.585 µM. Besides, the inhibition entry in the experiment on Canis familiaris [2] was “inactive”. Besides, the Ratio in experiment [4] turned out to be 0.21.

Take `CCCCN(CCCC)CCn1c(=O)ccc2c(C)cc(C)nc21`: the inhibition in vivo at 20 mg/kg in the experiment on Canis familiaris [1] was determined as 33%. On Histamine H2 receptor, the concentration giving a half-maximal response (EC50) was 5.46 µM. Further, the inhibition entry in the experiment on Canis familiaris [2] was “inactive”.

For the compound `Cc1cc(C)c2c(n1)N(CCN(C)C)CCC2`, the EC50 on Histamine H2 receptor is 4.33 µM. For the same compound, the inhibition entry in the experiment with Canis familiaris [2] and in the experiment with Canis familiaris [6] was “inactive” throughout.

As for `Cc1cc(C(F)(F)F)nc2c1ccc(=O)n2CCN(C)C`, the inhibition in vivo at 20 mg/kg with Canis familiaris [1] came to 34%. For the same compound, the EC50 at Histamine H2 receptor is 5.35 µM. Also, the inhibition entry in the experiment with Canis familiaris [2] is “inactive”.

Consider `Cc1cc(C(F)(F)F)c2ccc(=O)n(CCN(C)C)c2n1`, for which the inhibition in vivo at 20 mg/kg in the experiment with Canis familiaris [1] is 52%. Further, the inhibition result with Canis familiaris [2] was “inactive”. Also, in experiment [3], the inhibition was less than 30%.

As for `Cc1cc(C)c2ccc(=S)n(CCN(C)C)c2n1`, the inhibition in vivo at 20 mg/kg in the experiment with Canis familiaris [1] came out at 41%. In addition, the concentration for a half-maximal effect (EC50) at Histamine H2 receptor is 14 µM. In the experiment with Canis familiaris [2], the inhibition entry is “inactive”.

On to `Cc1cnc2c(ccc(=O)n2CCN(C)C)c1`, for which the inhibition in vivo at 20 mg/kg with Canis familiaris [1] came out at 58%. The inhibition entry in the experiment with Canis familiaris [2] is “inactive”. The inhibition in experiment [3] is less than 30%.

Turning to `Cc1cc(C)c2ccc(=O)n(CCN(C)C)c2n1`, in the experiment with Canis familiaris [1], the inhibition in vivo at 20 mg/kg worked out at 40%. At Histamine H2 receptor, the EC50 was 16 µM. Also, the inhibition result with Canis familiaris [2] was “inactive”. For the same compound, the Ratio in experiment [4] was 0.18.

With `CC(C)N(CCn1c(=O)ccc2cccnc21)C(C)C`, in the experiment on Canis familiaris [1], the inhibition in vivo at 20 mg/kg worked out at 51%. Moreover, the EC50 at Histamine H2 receptor is 76.5 µM. Besides, the inhibition entry in the experiment on Canis familiaris [2] is “inactive”.

(Values after ChEMBL document CHEMBL3228026, “Inhibition of gastric acid secretion by 1,8-naphthyridin-2(1H)-ones” (J Med Chem, 1979).)
